# Rows were chosen to be rich in hits. Some 1.8% of all compounds tested hit in one or more screens of this group.
# Bfl-1 A1 inh – inhibitors of the anti-apoptotic protein A1, read as caspase activation; MEF A1-2A-BIM cells, Caspase-Glo 3/7 luminescence, 3 h; percent of clofoctol response, vehicle zero; caspase activation, % (no concentration beside the values); 0.066% of 330,000 active;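 active means over half of replicate activation scores above 10%, or exactly half above 10 with the replicate mean above 10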
# LANA-H2A inh – blocks KSHV LANA binding to histone H2A/H2B. cell-free LANA-H2A/H2B peptide, fluorescence polarization. 0.6% of 320,000 active. Q9QR71. inhibition, % (concentration not given with the values); in the data active means inhibition mostly above about 10%, no sharp cut-off; inactive means mostly below about 6.7%
# ATG4B inh – ATG4B (human) cysteine protease inhibition | Q9Y4P1 | ATG4B cleavage of LC3-PLA2, NBD-HPC fluorescence, 1 h | inhibition, % at 8.33 µM | 0.51% of 340,000 active | AID 504462; in the data active means inhibition above about 40%
# AI-2 QS modul – modulates the Vibrio harveyi AI-2 quorum sensing system | Vibrio harveyi JMH597 AI-2 luminescence/OD600 ratio, 9 h; hits give low values; strain lacks LuxN and CqsS sensors; 0 = neutral-control median | AID 2094 | 0.4% of 300,000 active | activity change, % at 7.5 µM; in the data active means activity change below about -75%, passing the limit was not always enough;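 further: luminescence divided by OD600 gain over 9 h not by final OD600 alone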
# HKDC1 inhibitor – inhibitors of human hexokinase HKDC1; Q2TB90; recombinant HKDC1, G6PDH/diaphorase resazurin coupled fluorescence; inhibition, % at 20 µM; 0.16% of 340,000 active; AID 493160;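 active means inhibition above about 35% when tested at 20 µM, limit read from the data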
#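 Assay system: recombinant HKDC1 hexokinase; detection: coupled resazurin fluorescence, excitation 525 nm, emission 613 nm; benchmarks: DMSO-plus-enzyme-mix negative control, buffer-substituted positive control; compound dosing: single 20 µM dose; schedule: 90 min at room temperature in dark; also added: glucose plus 1 mM ATP as hexokinase substrates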
# HDAC3 inhib – inhibitors of human histone deacetylase 3. O15379. recombinant HDAC3, fluorogenic peptide/trypsin coupled, fluorescence. inhibition, % at 8.3 µM. 0.15% of 320,000 active. AID 2718; in the data active means inhibition above about 26%, passing the limit was not always enough
# Target sequence (O15379 whole entry, looked up): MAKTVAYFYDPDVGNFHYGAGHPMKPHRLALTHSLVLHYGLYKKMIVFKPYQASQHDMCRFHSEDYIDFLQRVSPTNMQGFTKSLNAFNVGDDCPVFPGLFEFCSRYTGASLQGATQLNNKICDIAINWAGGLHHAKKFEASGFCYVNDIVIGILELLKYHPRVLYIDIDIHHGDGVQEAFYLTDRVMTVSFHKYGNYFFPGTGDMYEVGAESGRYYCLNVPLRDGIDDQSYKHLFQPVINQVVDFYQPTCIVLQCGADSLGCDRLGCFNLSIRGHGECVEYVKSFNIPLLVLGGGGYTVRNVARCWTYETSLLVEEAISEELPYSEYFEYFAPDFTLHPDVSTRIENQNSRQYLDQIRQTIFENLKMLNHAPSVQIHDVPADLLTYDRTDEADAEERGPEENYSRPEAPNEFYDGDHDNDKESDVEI
# Hits are given with their value; – = inactive; · = no result shown; ! = a repeat was not active.
SMILES,Bfl-1 A1 inh,LANA-H2A inh,ATG4B inh,AI-2 QS modul,HKDC1 inhibitor,HDAC3 inhib
C=CC[N+]1(CC=C)CCOCC1,8.6,–,–,–,–,–
COc1cc(/C=C2/C(=N)N3C=CSC3=NC2=O)ccc1OCCCOc1ccccc1C,–,–,–,–,–,–
CCCNS(=O)(=O)c1ccc(OCC(=O)Nc2ccc3c(c2)OCCO3)cc1,–,–,–,–,–,–
C/C=C/c1ccc(OCCCCN2CC(C)CC(C)C2)c(OC)c1 (stereo not given),–,195,–,–,–,–
COc1ccc(NC2=C(Cl)C(=O)N(c3ccccc3)C2=O)c(OC)c1,–,15,–,–,–,–
CN(C)CCCN(C(=O)c1cc2cc([N+](=O)[O-])ccc2s1)c1nc2cc3c(cc2s1)OCCO3,8.4,–,–,–,–,–
Cc1ccc(Sc2ccc(N)cc2C#N)cc1,–,–,–,-81,–,–
O=C(N/N=C/c1cc(Cl)cc(Cl)c1O)c1ccncc1,–,–,–,-85,–,–
Clc1cccc(Cl)c1CO/N=C/c1cccs1,–,–,–,–,–,–
CC(=O)N1c2ccccc2C2(O)N=C(C)SC12 (stereo not given),–,–,–,–,–,–
O=C(CN1CCN(Cc2ccccc2Cl)CC1)N/N=C/C=C/c1ccco1,–,–,–,·,–,–
O=C(CSC1=NCCS1)N1CCN(c2ccc(Cl)cc2)CC1,–,–,–,–,–,–
CS(=O)(=O)N(Cc1ccc(C(=O)N2CCc3ccccc3C2)cc1)c1ccccc1,–,–,–,–,–,–
CC(OC(=O)c1ccc(C#N)cc1)C(=O)Nc1ccc(Cl)cn1 (stereo not given),·,·,–,·,–,·
CC(NC(=O)/C(=C\c1ccco1)NC(=O)c1ccccc1Br)C(=O)O (stereo not given),–,–,–,–,–,–
COc1cc(C(CC(=O)Nc2ncccc2C)N2Cc3ccccc3C2=O)cc(OC)c1OC (stereo not given),–,–,–,–,–,–
Cc1ccc(C2(C)NC(=O)N(CC(=O)NNC(=O)c3cc(C)oc3C)C2=O)cc1 (stereo not given),–,–,–,-79.5,–,–
Nc1cc(OC(=O)c2cccs2)nn1S(=O)(=O)c1ccccc1,–,–,–,–,–,96
CN(C)C=C1C(=O)c2ccccc2C1=O,–,–,–,–,–,–
Cc1cccc(N(Cc2ccccc2)C(=O)c2ccc(S(C)(=O)=O)cc2)c1,–,23,–,–,–,–
CCCCNS(=O)(=O)c1ccc(NC(=O)Cc2ccc(OC)cc2)cc1,–,–,–,-96,–,–
COc1ccc(Cl)cc1NC(=O)c1ccccc1C,–,–,–,–,–,–
Cc1[nH][nH]c(=O)c1C(c1ccc(N(C)C)c(Br)c1)c1c(C)[nH][nH]c1=O,–,60,–,–,–,–
CC(C)N1CCc2c(sc(NC(=O)c3ccc([N+](=O)[O-])o3)c2C(N)=O)C1,–,–,·,-90,·,–
CC1CCCC(CC(N)=O)CC1 (stereo not given),·,·,–,·,–,·
SMILES,Bfl-1 A1 inh,LANA-H2A inh,ATG4B inh,AI-2 QS modul,HKDC1 inhibitor,HDAC3 inhib
Cc1ccc(S(=O)(=O)N2CCOCC2)cc1NC(=O)CSc1nnc(COc2ccccc2F)n1N,·,·,–,·,–,·
Cc1cc(C)c(NC(=O)c2cc(C(=O)O)ccc2C(=O)O)c([N+](=O)[O-])c1,–,12,–,–,–,–
C#CCSc1nncn1C(=O)/C=C/c1ccccc1,–,–,–,–,–,73
C/C(=C\c1ccccc1)C(=O)n1nnc2ccccc21,–,–,–,·,–,28
CC(C)NC(=O)c1nn2c(C(F)(F)F)cc(-c3ccco3)nc2c1Cl,–,43,–,–,–,–
O=S(=O)(c1ccc2c(c1)OCCO2)C1CCC(S(=O)(=O)c2c(F)cccc2F)CC1 (stereo not given),–,–,–,·,–,40
NC(=O)C1(N2CCCCC2)CCN(C(=S)Nc2ccc(S(N)(=O)=O)cc2)CC1,–,–,–,–,–,–
CC(C)(C)c1ccc(C(=O)NC(=O)COC(=O)c2ccco2)cc1,·,·,–,·,–,·
CN(C(=O)c1ccccc1C(=O)OCC(=O)c1ccccc1)c1ccccc1,–,30,–,·,–,–
CC(=O)c1c(C)[nH]c(C(=O)Nc2cccc(C)n2)c1C,–,9.4,–,–,–,–
COCCN(C(=O)COC(=O)Cc1cccc(OC)c1)c1c(N)n(CC(C)C)c(=O)[nH]c1=O,–,–,–,–,–,–
Cc1occc1C(=O)N(Cc1nc(-c2ccccc2)no1)C(C)C,–,16,–,–,–,–
CC(=O)Nc1ccc(C(=O)CSc2nc3ccccc3n2CC(=O)N2CCCC2)cc1,–,–,–,–,–,67.3
Oc1ccc(/C=N/Nc2ccnc3cc(Cl)ccc23)cc1O,–,–,–,–,–,–
O=C(NNS(=O)(=O)c1ccccc1Cl)C1COc2ccccc2O1 (stereo not given),–,–,–,·,–,–
COc1ccc(C(=O)Cc2nnc(C)s2)cc1,–,–,–,–,–,–
COc1cc(OC)cc(C(=O)NCC(=O)OCC(=O)NCc2ccco2)c1,–,–,–,·,–,33
CC(C)c1ccc(S(=O)(=O)N2CCN(C(=O)c3cccc(S(=O)(=O)N4CCOCC4)c3)CC2)cc1,·,·,–,·,–,·
Cc1ccc(NC(=O)c2ncn(CCCN(CCCn3cnc(C(=O)Nc4ccc(C)c(C)c4)n3)Cc3ccc4[nH]ccc4c3)n2)cc1C,·,·,–,·,–,·
O=[N+]([O-])c1ccc(Sc2nnnn2-c2ccccc2)nc1,·,·,–,–,–,·
O=C(CC(C(=O)O)P(=O)(c1ccccc1)c1ccccc1)c1ccccc1 (stereo not given),–,–,–,–,–,–
CCOC(=O)c1c(-c2ccccc2)oc2cc(CN(C)C)c(O)c(CN(C)C)c12,–,49,–,–,–,–
CC(=O)Nc1ccc(C(=O)OCc2ccc(Cl)c(Cl)c2)cc1,–,–,–,-85,–,–
O=C1COc2ccc(C(=O)COC(=O)Cc3c(F)cccc3Cl)cc2N1,·,·,–,·,–,·
COc1ccc(-n2c(=S)[nH]c3cc(C(=O)Nc4ccc(OC)c(OC)c4)ccc3c2=O)cc1,–,126,–,–,–,–
CC(=O)Nc1cccc(OCCCOc2cccc([N+](=O)[O-])c2)c1,·,·,–,·,–,·
O=C(O)c1ccc(N/N=C/c2c(F)cccc2Cl)cc1,–,–,–,-79,–,–
O=C(CN1CCN(Cc2ccccc2)CC1)N/N=C\C=C/c1ccco1,–,12.2,–,–,–,–
C#CCN1C=CC(=O)[C@@H](O)[C@H]1c1ccccc1Br,·,·,–,·,–,·

# From PubChem BioAssay
